The list is not random: actives were taken first. Their share in the collection is about 2.4%.
dFosB activator = activators of mouse delta FosB homodimer. AID 493131. activation, % at 25 µM. purified delta FosB, TAMRA-CDK5 oligo fluorescence polarization; percent of positive-control signal above neutral wells. P13346. 0.99% of 340,000 active;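 active means mean activation above about 17%, with every replicate also reaching it, limit read from the data, passing the limit was not always enough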
Target sequence (P13346 whole entry, looked up): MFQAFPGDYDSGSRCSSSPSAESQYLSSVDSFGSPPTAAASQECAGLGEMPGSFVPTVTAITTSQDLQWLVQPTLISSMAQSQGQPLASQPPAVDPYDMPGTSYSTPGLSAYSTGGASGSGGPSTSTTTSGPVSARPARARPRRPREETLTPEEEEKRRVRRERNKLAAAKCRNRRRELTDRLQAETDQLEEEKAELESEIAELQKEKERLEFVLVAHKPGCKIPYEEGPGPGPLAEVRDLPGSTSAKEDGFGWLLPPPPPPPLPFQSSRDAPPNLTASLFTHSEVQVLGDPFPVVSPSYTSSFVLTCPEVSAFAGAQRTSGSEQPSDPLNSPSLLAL
GSIS activator = GLuc luminescence reporter in INS-1E cells, primary screen for activators of glucose-dependent secretion of insulin; INS-1E GLuc reporter insulin secretion, 2-3 h; activation, % at 16.6 µM; 0.61% of 370,000 active; AID 743287;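 active means lowest replicate activation of at least 40%, so every replicate reaches that level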;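 further: 0% = median of neutral control wells and 100% = median of IBMX positive control wells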
miR122 inh = blocks miR-122 activity in Huh7 sensor cells; AID 602342; Huh7 miR-122 Renilla luciferase sensor, 48 h; neutral wells = 0, positive control = 100; activation (reporter increase), % at 12.5 µM; 0.3% of 340,000 active;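 active means mean replicate activation score at least 90 and every replicate individually at or above 90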;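 further: higher luciferase means less miR-122 activity so hits act as miR-122 inhibitors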
Cneo AK release = causes C. neoformans cell lysis; adenylate kinase release luminescence, 4 h; normalised: neutral wells 0, clomiphene wells 100; 0.2% of 360,000 active; lysis activity, % at 15 µM;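 active means mean lysis activity across replicates of at least 80%, whatever share of replicates individually reach that level; inactive means mean lysis activity below 80%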
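Test system: log-phase Cryptococcus neoformans yeast cells. Input: 5 × 10^6 yeast cells/mL. Medium: fresh YPD growth medium. Doses: single dose. Incubation: static 4 h at 37 °C with compound, 1 h detection. Measured by: luminescent adenylate kinase detection reagent. Read-out: signal increase indicating cell lysis. Benchmarks: Clomiphene.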
Rtt109 Vps75 = inhibitors of Candida albicans Rtt109/Vps75 histone acetyltransferase | Q5AAJ8 | purified Rtt109/Vps75, ThioGlo CoA-SH fluorescence, 4 h | inhibition, % at 34.9 µM | 0.16% of 330,000 active;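 active means inhibition of at least 50% in every replicate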
Target sequence (Q5AAJ8 whole entry, looked up): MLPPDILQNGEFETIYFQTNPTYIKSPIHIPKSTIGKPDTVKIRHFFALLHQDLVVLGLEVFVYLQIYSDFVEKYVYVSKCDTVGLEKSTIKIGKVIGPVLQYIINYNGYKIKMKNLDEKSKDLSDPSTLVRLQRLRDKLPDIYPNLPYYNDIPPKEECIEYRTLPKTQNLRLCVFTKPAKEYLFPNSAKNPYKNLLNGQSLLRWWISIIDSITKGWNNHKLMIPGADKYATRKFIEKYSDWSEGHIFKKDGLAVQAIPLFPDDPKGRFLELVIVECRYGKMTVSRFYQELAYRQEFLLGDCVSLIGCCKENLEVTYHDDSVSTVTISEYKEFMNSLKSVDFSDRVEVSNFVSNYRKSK
Env fusion inh = inhibitors of HIV Env-mediated cell fusion; HeLa-JRFL Env/CEM21 cell fusion, luciferase; 1.1% of 360,000 active; inhibition, % at 12.3 µM; AID 651610;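 active means mean replicate inhibition score of at least 50 and every replicate individually at or above 50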;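 further: 0% = plate neutral controls and 100% = maraviroc near 300 nM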
An asterisk follows results filed as active; u = inconclusive; x = not tested or not shown; ! = not confirmed by another sample; [ ] = another dose, or the depositor's remark.

SMILES | dFosB activator | GSIS activator | miR122 inh | Cneo AK release | Rtt109 Vps75 | Env fusion inh
O=C(NCc1cccc(F)c1)[C@H]1[C@H](CO)[C@H]2Cn3c(cccc3=O)[C@@H]1N2C(=O)c1cnccn1 | x | 7.4 | 6.0[16.7 µM] | 15.4 | x | x
N=C(N)c1ccc(N=Nc2c(O)ccc3c2[nH]c2ccccc23)cc1 | -252.9 | 46.5* | 0.9 | x | 2.2 | x
CC(C)NC(=O)N[C@H]1CC[C@H](CC(=O)NCc2ccc(Oc3ccccc3)cc2)O[C@H]1CO | x | 0.6 | x | 10.8 | x | 48.9[16.7 µM]
COc1ccc(OCC(=O)NNc2c3ccccc3nc3ccccc23)cc1 | -0.3 | x | 1.6 | -10.6 | -1.0 | 58.9*
Cc1cc(S(=O)(=O)NCC(c2ccccc2)c2ccccc2)ccc1-n1cnnn1 | -6.0 | 12.2 | 125.2* | 5.0 | 12.4 | u
O=C(Cc1ccsc1)NNC(=O)c1ccccc1Cl | -2.0 | 41.7* | x | x | 16.4 | 5.3
O=C(C1CCC1)N1CC(=O)N2[C@@H](CO)[C@@H](c3ccc(C4=CCCCC4)cc3)[C@@H]2C1 | x | -7.5 | x | x | x | x
O=C(NC1Cc2ccccc2C1)[C@H]1[C@H](CO)[C@H]2Cn3c(ccc(-c4ccccc4)c3=O)[C@@H]1N2 | x | -5.6 | -3.4[16.7 µM] | 7.5 | x | x
CCCNC(=O)Nc1ccc2c(c1)OC[C@H](C)N(CCC)C[C@@H](C)[C@@H](OC)CN(C)C2=O | x | -1.0 | -24.9[16.7 µM] | 0.7 | x | -3.8[16.7 µM]
Cc1cccc(Nc2nc(N)c(C#N)c(CC#N)c2C#N)c1 | -7.6 | 84.0* | -3.7 | -2.8 | 0.4 | -51.9
COc1ccccc1C#Cc1ccc2c(c1)O[C@@H](CN(C)Cc1ccccc1)[C@@H](C)CN([C@H](C)CO)S2(=O)=O | x | -9.9 | -6.3[16.7 µM] | 7.4 | x | 26.2[16.7 µM]
C[C@@H]1CN([C@H](C)CO)S(=O)(=O)c2ccc(C#Cc3ccccn3)cc2O[C@@H]1CN(C)Cc1ccccc1 | x | -13.6 | 27.5[16.7 µM] | -0.6 | x | 5.3[16.7 µM]
Cc1nnsc1NC(=O)OCc1ccc(Cl)cc1Cl | u | x | 3.2 | x | -0.6 | x
CC1CCC(C(C)C)C(OC(=O)Cn2c(-c3ccc(Cl)cc3)[n+](C)c3ccccc32)C1 (stereo not given) | -4.4 | 88.4 | -25.8 | -1.0 | 19.4 | 68.5*
C[C@H]1CN([C@@H](C)CO)C(=O)c2cc(NC(=O)Nc3ccc4c(c3)OCO4)ccc2O[C@H]1CN(C)S(=O)(=O)c1ccc(Cl)cc1 | x | -18.1 | -8.5[16.7 µM] | -0.8 | x | 64.9*[16.7 µM]
O=C(NC1CCCCC1)C(c1cccs1)N(C(=O)Cc1c[nH]c2ccccc12)c1ccc(F)cc1 (stereo not given) | -9.0 | x | -7.7 | 2.0 | 5.5 | 87.2*
COc1cc(NS(=O)(=O)c2ccc3c(c2)C(C)(C)C(=O)N3C)cc(OC)c1 | -3.8 | -4.7 | 97.6* | -4.7 | -1.3 | -18.9
C[C@H](CO)N1C[C@H](C)[C@@H](CN(C)C(=O)Cc2ccccc2)OCCCC[C@H](C)Oc2ccc(NC(=O)C3CCCCC3)cc2C1=O | x | -25.8 | 13.4[16.7 µM] | -3.5 | x | 9.9[16.7 µM]
O=C(c1cccc(-c2cncc3nccn23)c1)N1CCOCC1 | x | 2.1 | 1.0 | 0.7 | x | 3.2
C[C@H](CO)N1C[C@H](C)[C@H](CN(C)S(=O)(=O)c2ccccc2)Oc2c(NC(=O)Nc3cccc4ccccc34)cccc2C1=O | x | 4.2 | x | x | x | x
CO[C@@H]1CN(C)C(=O)c2ccc(NC(=O)C3CC3)cc2OC[C@@H](C)N(CC2CCOCC2)C[C@@H]1C | x | 21.5 | 13.4[16.7 µM] | x | x | -4.9[16.7 µM]
CCCC#Cc1ccc2c(c1)O[C@H](CN(C)S(=O)(=O)c1cccc(OC)c1)[C@H](C)CN([C@@H](C)CO)S2(=O)=O | x | -1.9 | 11.8[16.7 µM] | x | x | -1.9[16.7 µM]
CCC(C(=O)c1ccccc1)N(C(=O)c1ccccc1Cl)N1C(=O)C2C3C=CC(C3)C2C1=O (stereo not given) | -7.5 | x | -4.4 | 8.6 | 8.4 | 109.2*
O=C(C1CCOCC1)N1C[C@H]2[C@@H](c3ccccc31)[C@@H](CO)N2Cc1ccccc1Cl | x | 18.4 | 20.0[16.7 µM] | 100.0* | x | x
Cc1nc2c(-c3ccc(F)cc3)c(C)nn2c(C)c1CCC(=O)N1CCN(c2ccc(F)cc2)CC1 | -11.5 | -28.7 | -14.0 | -0.2 | -10.8 | 56.0*
SMILES | dFosB activator | GSIS activator | miR122 inh | Cneo AK release | Rtt109 Vps75 | Env fusion inh
CC(C)c1ccc(OCc2cccc(C(=O)N/N=C/c3cccnc3)c2)cc1 | -11.4 | -7.3 | 4.3 | -4.4 | 2.7 | x
O=[N+]([O-])c1ccc(-c2nc(NCC3CCCO3)c3ccccc3n2)cc1 (stereo not given) | 1.2 | 43.6* | x | x | -0.6 | 4.5
Cc1ccc(-c2nn(-c3ccccc3)cc2/C=C(\C#N)C(=O)NCc2ccccc2)cc1 | -15.7 | 19.7 | x | x | 9.6 | -75.8
CS(=O)(=O)N1[C@@H]2Cn3c(ccc(C4=CCCC4)c3=O)[C@H]1[C@@H](C(=O)N1CCCCC1)[C@@H]2CO | x | 18.4 | -2.6[16.7 µM] | -0.6 | x | x
C[C@@H]1CCCCO[C@@H](CN(C)C)[C@H](C)CN([C@H](C)CO)C(=O)c2cc(N(C)C)ccc2O1 | x | 13.8 | 3.5[16.7 µM] | -0.5 | x | 1.8[16.7 µM]
CCCC#Cc1ccc2c(c1)O[C@H](CN(C)C(=O)c1ccccc1)[C@@H](C)CN([C@@H](C)CO)S2(=O)=O | x | -30.9 | 39.6[16.7 µM] | 52.3 | x | -8.6[16.7 µM]
Cc1sc2nc(CN3CCCC3)nc(N3CCN(S(=O)(=O)c4ccccc4)CC3)c2c1C | 42.0* | x | 4.5 | 1.8 | 5.3 | -26.4
COCC(=O)Nc1ccc2c(c1)C(=O)N(C)C[C@@H](OC)[C@H](C)CN(C(C)=O)[C@H](C)CO2 | x | 3.8 | -22.0[16.7 µM] | -1.5 | x | 85.3*[16.7 µM]
CCCCOc1ccc(SCCCN2CCOCC2)cc1 | -5.2 | 57.8* | 5.2 | x | -3.8 | 17.6
C/C(=N/NC(=O)CSc1nc2ccccc2n1C)c1ccncc1 | -8.0 | -4.7 | 4.1 | x | -6.2 | -0.9
O=C1CCCC2=C1C(c1cccs1)Nc1ccccc1N2 (stereo not given) | 3.1 | -0.9 | x | x | -1.0 | 86.7*
CCCCc1ccc(-n2c(Cc3cccs3)n[nH]c2=S)cc1 | -3.9 | -4.2 | x | x | 71.8* | -2.3
Clc1ccc2nc(C3CCCCC3)c(CC3CCCCC3)n2c1 | x | x | 5.5 | 0.5 | x | -62.8
C[C@H]1CN([C@@H](C)CO)C(=O)Cc2cc(NC(=O)Nc3cccc4ccccc34)ccc2O[C@H]1CN(C)S(=O)(=O)c1ccc(Cl)cc1 | x | 11.6 | -3.6[16.7 µM] | -6.5 | x | 62.2*[16.7 µM]
Cc1cccc(C)c1C(O)c1ncc(-c2ccccc2F)[nH]1 (stereo not given) | x | -11.8 | 10.6 | -1.1 | x | -17.0
CCCC(=O)Nc1ccc2c(c1)OC[C@H](C)N(C(=O)CN(C)C)C[C@@H](C)[C@H](OC)CN(C)C2=O | x | x | x | -2.6 | x | 57.7*[16.7 µM]
CNC[C@H]1Oc2ccc(N(C)C)cc2C(=O)N(C)C[C@@H]1C | x | -0.2 | x | x | x | x
CN(C)C(=O)[C@@H]1N[C@@H]2c3ccc(-c4ccc(F)cc4)c(=O)n3C[C@@H]2[C@H]1CO | x | -9.5 | x | -2.1 | x | 15.8[16.7 µM]
Cc1ccccc1-c1ccc(C2[C@@H]3CN(C(=O)Nc4cccc(F)c4)C[C@H]2N3)cc1 (stereo not given in full) | x | 93.2*! | x | x | x | x
Cc1cc(C)cc(N(C(=O)C(F)(F)F)C(C(=O)NC2CCCCC2)c2cccs2)c1 (stereo not given) | -2.5 | 47.1* | -0.2 | -0.2 | 1.5 | 35.0
Cc1cc(N/N=C/c2ccc3c(c2)OCO3)nc2ccccc12 | 60.7* | x | x | x | 1.8 | -191.7

Compound activity: PubChem, Broad Institute
